Legend:
K562 [1] = assay: Inhibition of growth in human erythroleukemia K-562 cells (% of untreated control); type: functional
Outline: (§1)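 K562 cells in RPMI 1640 with 10% heat-inactivated calf serum, glutamine, penicillin/streptomycin; seeded at 5 × 10³ per mL, compound (with or without 30 µM guanosine) added at start. After 5 days, MTT added, 3 h at 37 °C; formazan dissolved in acidified 2-propanol, absorbance 550 nm. Triplicate points; IC50 for 50% growth inhibition averaged over four experiments.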

K562 [2] = assay: Differentiation of K-562 cells at 60 uM with out coadministration of guanosine; type: functional, Homo sapiens
Outline: (§2)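 Human erythroleukemia K562 cells grown in RPMI 1640 with 10% heat-inactivated calf serum, glutamine and penicillin/streptomycin; incubated 5 days with compound, with or without 30 µM guanosine. Hemoglobin expression read by benzidine staining (0.1% benzidine in 0.25% H2O2, equal volume, 5 min, room temperature); 300-400 cells counted for % benzidine-positive. Duplicates; average of three experiments.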

K562 [3] = assay: Tested for inhibition of growth in human erythroleukemia K-562 cells.; type: functional, cell-based; outline: as §1
K562 [4] = assay: Differentiation of K-562 cells at 120 uM with coadministration of guanosine; type: functional, Homo sapiens; outline: as §2
K562 [5] = assay: Differentiation of K-562 cells at 60 uM with coadministration of guanosine; type: functional, Homo sapiens; outline: as §2
K562 [6] = assay: Differentiation of K-562 cells at 120 uM with out coadministration of guanosine; type: functional, Homo sapiens; outline: as §2
K562 [7] = assay: Differentiation of K-562 cells at 19 uM with out coadministration of guanosine; type: functional, Homo sapiens; outline: as §2
K562 [8] = assay: Differentiation of K-562 cells at 3.8 uM with coadministration of guanosine; type: functional, Homo sapiens; outline: as §2
K562 [9] = assay: Differentiation of K-562 cells at 3.8 uM with out coadministration of guanosine; type: functional, Homo sapiens; outline: as §2
K562 [10] = assay: Differentiation of K-562 cells at 19 uM with coadministration of guanosine; type: functional, Homo sapiens; outline: as §2
K562 [11] = assay: Differentiation of K-562 cells at 15 uM with out coadministration of guanosine; type: functional, Homo sapiens; outline: as §2
K562 [12] = assay: Differentiation of K-562 cells at 7.5 uM with out coadministration of guanosine; type: functional, Homo sapiens; outline: as §2
K562 [13] = assay: Differentiation of K-562 cells at 7.5 uM with coadministration of guanosine; type: functional, Homo sapiens; outline: as §2
K562 [14] = assay: Differentiation of K-562 cells at 15 uM with coadministration of guanosine; type: functional, Homo sapiens; outline: as §2
K562 [15] = assay: Differentiation of K-562 cells at 30 uM with out coadministration of guanosine; type: functional, Homo sapiens; outline: as §2
K562 [16] = assay: Differentiation of K-562 cells at 30 uM with coadministration of guanosine; type: functional, Homo sapiens; outline: as §2

## NC(=O)c1cccc([C@@H]2O[C@H](COP(=O)(O)CP(=O)(O)OC[C@@H]3O[C@H](n4cnc5c(N)ncnc54)[C@@H](O)[C@H]3O)[C@@H](O)[C@H]2O)c1
K562 [1]
  Growth inhibition (% of untreated control): 90%
K562 [2]
  Benzidine positive cells: 45%
K562 [3]
  IC50: 60 µM
K562 [4]
  Benzidine positive cells: 17%
K562 [5]
  Benzidine positive cells: 15%
K562 [6]
  Benzidine positive cells: 75%

## NC(=O)c1csc([C@@H]2O[C@H](CO)[C@@H](O)[C@H]2O)n1 [TIAZOFURIN]
K562 [1]
  Growth inhibition (% of untreated control): 90%
K562 [7]
  Benzidine positive cells: 80%
K562 [8]
  Benzidine positive cells: 12%
K562 [9]
  Benzidine positive cells: 36%
K562 [10]
  Benzidine positive cells: 40%

## NC(=O)c1csc([C@H]2O[C@@H](COP(=O)(O)OP(=O)(O)OC[C@H]3O[C@@H](n4cnc5c(N)ncnc54)[C@H](O)[C@@H]3O)[C@H](O)[C@@H]2O)n1
K562 [11]
  Benzidine positive cells: 70%
K562 [1]
  Growth inhibition (% of untreated control): 80%
K562 [12]
  Benzidine positive cells: 50%
K562 [13]
  Benzidine positive cells: 15%
K562 [14]
  Benzidine positive cells: 30%

## NC(=O)c1csc([C@@H]2O[C@H](COP(=O)(O)CP(=O)(O)OC[C@@H]3O[C@H](n4cnc5c(N)ncnc54)[C@@H](O)[C@H]3O)[C@@H](O)[C@H]2O)n1
K562 [11]
  Benzidine positive cells: 34%
K562 [1]
  Growth inhibition (% of untreated control): 90%
K562 [15]
  Benzidine positive cells: 85%
K562 [16]
  Benzidine positive cells: 30%
K562 [14]
  Benzidine positive cells: 23%

Source: ChEMBL document CHEMBL1130411, “The practical synthesis of a methylenebisphosphonate analogue of benzamide adenine dinucleotide: inhibition of human inosine monophosphate dehydrogenase (type I and II)” (J Med Chem, 1997)
